Among the data in ChEMBL document CHEMBL4393701, “Appendix A. dithioloquinolinethiones as new potential multitargeted antibacterial and antifungal agents: Synthesis, biological evaluation and molecular docking studies” (2019) are MFC, MIC and MBC values, retold here.

Each structure is given as a SMILES string. In brackets after ≈: the same amount, converted by molar mass.

Assay [1] deals with Penicillium cyclopium. In words: Fungicidal activity against Penicillium verrucosum var. cyclopium food isolate incubated for 72 hrs followed by sub-culturing on broth malt medium and measured after 72 hrs. The class given is functional. The method in brief:
(§1)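 After 72 h exposure in malt broth, 2 µL from test wells was subcultured into wells holding 100 µL broth and incubated a further 72 h at 28 °C. MFC is the lowest concentration with no visible growth, taken as 99.5% kill of the original inoculum. Three independent experiments in duplicate.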

In assay [2] the test system is Aspergillus versicolor. In words: Fungicidal activity against Aspergillus versicolor ATCC 11730 incubated for 72 hrs followed by sub-culturing on broth malt medium and measured after 72 hrs. Type of assay: functional. The note with it: ATCC 11730, 72 h. An outline of the steps:
as §1

For assay [3], the system named is Aspergillus ochraceus. In words: Antifungal activity against Aspergillus ochraceus ATCC 12066 after 72 hrs by microdilution technique. The class given is functional. The note with it: ATCC 12066, 72 h. An outline of the steps: (§2)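 Spores were washed off malt agar with 0.85% saline containing 0.1% Tween 80 and adjusted to about 1.0×10^5 per well. Compounds in 5% DMSO were serially diluted (0.001-1.0 mg/ml) in malt broth with inoculum. Plates were shaken at 160 rpm for 72 h at 28 °C. MIC is the lowest concentration without visible growth under a binocular microscope. Three independent experiments in duplicate.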
For orientation: Dilution methods test growth across graded concentrations, often in twofold steps.

For assay [4], the system named is Aspergillus versicolor. In words: Antifungal activity against Aspergillus versicolor ATCC 11730 after 72 hrs by microdilution method. The class given is functional. The note with it: ATCC 11730, 72 h. The method in brief:
as §2

Assay [5] deals with Penicillium ochrochloron. Description: Antifungal activity against Penicillium ochrochloron ATCC 9112 after 72 hrs by microdilution technique. The note with it: ATCC 9112, 72 h. The class given is functional. The method in brief: as §2
Assay [6] deals with Aspergillus niger. In words: Antifungal activity against Aspergillus niger ATCC 6275 after 72 hrs by microdilution technique. Type of assay: functional. The note with it: ATCC 6275, 72 h. The method in brief:
as §2

Assay [7] can be described thus: Fungicidal activity against Penicillium funiculosum ATCC 36839 incubated for 72 hrs followed by sub-culturing on broth malt medium and measured after 72 hrs. Type of assay: functional. The note with it: Talaromyces pinophilus, ATCC 36839, 72 h. An outline of the steps: as §1
Assay [8] deals with Trichoderma viride. In words: Antifungal activity against Trichoderma viride IAM 5061 after 72 hrs by microdilution technique. Type of assay: functional. The note with it: IAM 5061, 72 h. The method in brief: as §2
For assay [9], the system named is Aspergillus niger. In words: Fungicidal activity against Aspergillus niger ATCC 6275 incubated for 72 hrs followed by sub-culturing on broth malt medium and measured after 72 hrs. Type of assay: functional. The note with it: ATCC 6275, 72 h. An outline of the steps:
as §1

Assay [10] concerns Trichoderma viride. In words: Fungicidal activity against Trichoderma viride IAM 5061 incubated for 72 hrs followed by sub-culturing on broth malt medium and measured after 72 hrs. The note with it: IAM 5061, 72 h. Type of assay: functional. An outline of the steps:
as §1

Assay [11] deals with Aspergillus ochraceus. Description: Fungicidal activity against Aspergillus ochraceus ATCC 12066 incubated for 72 hrs followed by sub-culturing on broth malt medium and measured after 72 hrs. The class given is functional. The note with it: ATCC 12066, 72 h. An outline of the steps: as §1
The subject of assay [12] is Aspergillus fumigatus. In words: Fungicidal activity against Aspergillus fumigatus ATCC 1022 incubated for 72 hrs followed by sub-culturing on broth malt medium and measured after 72 hrs. The class given is functional. The note with it: ATCC 1022, 72 h. The method in brief:
as §1

Assay [13] deals with Penicillium ochrochloron. Description: Fungicidal activity against Penicillium ochrochloron ATCC 9112 incubated for 72 hrs followed by sub-culturing on broth malt medium and measured after 72 hrs. Type of assay: functional. The note with it: ATCC 9112, 72 h. An outline of the steps:
as §1

Assay [14] deals with Penicillium cyclopium. In words: Antifungal activity against Penicillium verrucosum var. cyclopium food isolate after 72 hrs by microdilution technique. Type of assay: functional. An outline of the steps:
as §2

Assay [15] deals with Aspergillus fumigatus. Description: Antifungal activity against Aspergillus fumigatus ATCC 1022 after 72 hrs by microdilution technique. The class given is functional. The note with it: ATCC 1022, 72 h. An outline of the steps: as §2
Assay [16] can be described thus: Antifungal activity against Penicillium funiculosum ATCC 36839 after 72 hrs by microdilution technique. The class given is functional. The note with it: Talaromyces pinophilus, ATCC 36839, 72 h. An outline of the steps:
as §2

In assay [17] the test system is Bacillus cereus. Description: Bactericidal activity against Bacillus cereus clinical isolate incubated for 24 hrs followed by re-plating on tryptic soy broth. The class given is functional. The method in brief:
(§3)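 Bacteria were grown in tryptic soy broth, 1.0×10^4 CFU per well, with compounds in 5% DMSO at 0.001-1.0 mg/ml for 24 h at 37 °C. Then 10 µL was subcultured into fresh TSB. MBC is the lowest concentration showing no growth after subculture, taken as 99.5% kill of the original inoculum. Duplicates, repeated three times.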

For assay [18], the system named is Pseudomonas aeruginosa. In words: Antibacterial activity against Pseudomonas aeruginosa ATCC 27853 after 24 hrs by iodonitrotetrazolium chloride dye based microdilution method. The note with it: ATCC 27853, 24 h. The class given is functional. An outline of the steps: (§4)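 Fresh overnight cultures adjusted spectrophotometrically to 1×10^5 CFU/mL, giving 1.0×10^4 CFU per well in tryptic soy broth. Compounds were dissolved in 5% DMSO and tested at 0.001-1.0 mg/ml by serial dilution; 5% DMSO was the negative control. After 24 h at 37 °C, 0.2 mg/mL INT solution was added for 30 min at 37 °C and OD read at 655 nm. MIC is the lowest concentration giving significant growth inhibition versus the positive control. Duplicates, repeated three times.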

In assay [19] the test system is Bacillus cereus. In words: Antibacterial activity against Bacillus cereus clinical isolate after 24 hrs by iodonitrotetrazolium chloride dye based microdilution assay. Type of assay: functional. An outline of the steps: as §4
Assay [20] deals with Staphylococcus aureus. Description: Antibacterial activity against Staphylococcus aureus ATCC 6538 after 24 hrs by iodonitrotetrazolium chloride dye based microdilution method. The note with it: ATCC 6538, 24 h. The class given is functional. An outline of the steps: as §4
For assay [21], the system named is Salmonella typhimurium. Description: Bactericidal activity against Salmonella typhimurium ATCC 13311 incubated for 24 hrs followed by re-plating on tryptic soy broth. The class given is functional, Salmonella enterica subsp. enterica serovar Typhimurium. The note with it: Salmonella enterica, ATCC 13311, 24 h. An outline of the steps: as §3
The test system of assay [22] is Listeria monocytogenes. Description: Antibacterial activity against Listeria monocytogenes NCTC 7973 after 24 hrs by iodonitrotetrazolium chloride dye based microdilution method. Type of assay: functional. The note with it: NCTC 7973, 24 h. An outline of the steps:
as §4

The subject of assay [23] is Micrococcus flavus. Description: Antibacterial activity against Micrococcus flavus ATCC 10240 after 24 hrs by iodonitrotetrazolium chloride dye based microdilution method. The class given is functional. The note with it: ATCC 10240, 24 h. An outline of the steps: as §4
Assay [24] concerns Escherichia coli. Description: Antibacterial activity against Escherichia coli ATCC 35210 after 24 hrs by iodonitrotetrazolium chloride dye based microdilution method. Type of assay: functional. The note with it: ATCC 35210, 24 h. The method in brief: as §4
In assay [25] the test system is Enterobacter cloacae. Description: Antibacterial activity against Enterobacter cloacae clinical isolate after 24 hrs by iodonitrotetrazolium chloride dye based microdilution method. Type of assay: functional. An outline of the steps:
as §4

Assay [26] deals with Escherichia coli. Description: Bactericidal activity against Escherichia coli ATCC 35210 incubated for 24 hrs followed by re-plating on tryptic soy broth. Type of assay: functional. The note with it: ATCC 35210, 24 h. An outline of the steps: as §3
Assay [27] deals with Salmonella typhimurium. Description: Antibacterial activity against Salmonella typhimurium ATCC 13311 after 24 hrs by iodonitrotetrazolium chloride dye based microdilution method. Type of assay: functional, Salmonella enterica subsp. enterica serovar Typhimurium. The note with it: Salmonella enterica, ATCC 13311, 24 h. An outline of the steps:
as §4

The test system of assay [28] is Micrococcus flavus. Description: Bactericidal activity against Micrococcus flavus ATCC 10240 incubated for 24 hrs followed by re-plating on tryptic soy broth. The note with it: ATCC 10240, 24 h. Type of assay: functional. An outline of the steps:
as §3

For assay [29], the system named is Staphylococcus aureus. In words: Bactericidal activity against Staphylococcus aureus ATCC 6538 incubated for 24 hrs followed by re-plating on tryptic soy broth. Type of assay: functional. The note with it: ATCC 6538, 24 h. The method in brief:
as §3

Assay [30] relates to Pseudomonas aeruginosa. Description: Bactericidal activity against Pseudomonas aeruginosa ATCC 27853 incubated for 24 hrs followed by re-plating on tryptic soy broth. Type of assay: functional. The note with it: ATCC 27853, 24 h. The method in brief:
as §3

Assay [31] concerns Listeria monocytogenes. Description: Bactericidal activity against Listeria monocytogenes NCTC 7973 incubated for 24 hrs followed by re-plating on tryptic soy broth. The class given is functional. The note with it: NCTC 7973, 24 h. The method in brief: as §3
Assay [32] relates to Enterobacter cloacae. Description: Bactericidal activity against Enterobacter cloacae incubated for 24 hrs followed by re-plating on tryptic soy broth. Type of assay: functional. The method in brief:
as §3

Consider `CC(=O)N1CCN(c2ccc(OCC3COC(Cn4ccnc4)(c4ccc(Cl)cc4Cl)O3)cc2)CC1` (stereo not drawn) [KETOCONAZOLE], for which the MFC in the assay on Penicillium cyclopium [1] came to 57 ×10⁻² mM; against Aspergillus versicolor [2], 380 ×10⁻² mM; in assay [7], 380 ×10⁻² mM; against Aspergillus niger [9], 95 ×10⁻² mM; against Trichoderma viride [10], 570 ×10⁻² mM; against Aspergillus ochraceus [11], 95 ×10⁻² mM. The MFC against Aspergillus fumigatus [12] and with Penicillium ochrochloron [13] was 95 ×10⁻² mM throughout. Besides, the MIC is 38 ×10⁻² mM with Aspergillus ochraceus [3]; 285 ×10⁻² mM in the assay on Aspergillus versicolor [4]; 38 ×10⁻² mM against Penicillium ochrochloron [5]; 38 ×10⁻² mM in the assay on Aspergillus niger [6]; 475 ×10⁻² mM against Trichoderma viride [8]; 38 ×10⁻² mM with Penicillium cyclopium [14]. Besides, the MIC in the assay with Aspergillus fumigatus [15] came to 38 ×10⁻² mM; in assay [16] it was 380 ×10⁻² mM.
Regarding `CN[C@@H]1[C@H](O[C@H]2[C@H](O[C@H]3[C@H](O)[C@@H](O)[C@H](N=C(N)N)[C@@H](O)[C@@H]3N=C(N)N)O[C@@H](C)[C@]2(O)C=O)O[C@@H](CO)[C@H](O)[C@H]1O` [STREPTOMYCIN], the MBC is 86 µM (≈ 50 µg/mL) in the assay with Bacillus cereus [17]; 86 µM (≈ 50 µg/mL) in the assay on Salmonella typhimurium [21]; 344 µM (≈ 200 µg/mL) with Escherichia coli [26]; 172 µM (≈ 100 µg/mL) against Micrococcus flavus [28]; 344 µM (≈ 200 µg/mL) in the assay on Staphylococcus aureus [29]; 344 µM (≈ 200 µg/mL) in the assay with Pseudomonas aeruginosa [30]. The minimum bactericidal concentration (MBC) was found to be 516 µM (≈ 300 µg/mL) in the assay on Listeria monocytogenes [31] and 344 µM (≈ 200 µg/mL) with Enterobacter cloacae [32]. In addition, the MIC with Pseudomonas aeruginosa [18] came to 172 µM (≈ 100 µg/mL); in the assay with Bacillus cereus [19], 43 µM (≈ 25 µg/mL); against Staphylococcus aureus [20] it was 172 µM (≈ 100 µg/mL); in the assay with Listeria monocytogenes [22] it was 258 µM (≈ 150 µg/mL); against Micrococcus flavus [23], 86 µM (≈ 50 µg/mL); in the assay with Escherichia coli [24], 270 µM (≈ 157 µg/mL). For the same compound, the results for the MIC with Enterobacter cloacae [25] and against Salmonella typhimurium [27] were 270 µM (≈ 157 µg/mL) and 43 µM (≈ 25 µg/mL), respectively.
Consider `CC1(C)S[C@@H]2[C@H](NC(=O)[C@H](N)c3ccccc3)C(=O)N2[C@H]1C(=O)O` [AMPICILLIN], for which the MBC was 372 µM (≈ 130 µg/mL) against Bacillus cereus [17]; 380 µM (≈ 133 µg/mL) with Salmonella typhimurium [21]; 1240 µM (≈ 433 µg/mL) with Escherichia coli [26]; 372 µM (≈ 130 µg/mL) in the assay with Micrococcus flavus [28]; 372 µM (≈ 130 µg/mL) in the assay with Staphylococcus aureus [29]; 492 µM (≈ 172 µg/mL) with Pseudomonas aeruginosa [30]. Besides, the MBC worked out at 744 µM (≈ 260 µg/mL) in the assay on Listeria monocytogenes [31] and 1240 µM (≈ 433 µg/mL) against Enterobacter cloacae [32]. Moreover, the MIC was determined as 372 µM (≈ 130 µg/mL) in the assay with Pseudomonas aeruginosa [18]; 248 µM (≈ 86.7 µg/mL) against Bacillus cereus [19]; 248 µM (≈ 86.7 µg/mL) with Staphylococcus aureus [20]; 372 µM (≈ 130 µg/mL) with Listeria monocytogenes [22]; 248 µM (≈ 86.7 µg/mL) against Micrococcus flavus [23]; 744 µM (≈ 260 µg/mL) in the assay with Escherichia coli [24]. Further, the MIC in the assay on Enterobacter cloacae [25] was found to be 744 µM (≈ 260 µg/mL); against Salmonella typhimurium [27] it was 248 µM (≈ 86.7 µg/mL).

The MBC is the smallest concentration meeting the test's criterion for killing. A low value points to greater bactericidal potency.
